Assay outcomes from PubChem BioAssay.
This is a sample that favours compounds with a hit; in the whole collection about 0.99% have one here.
SKN-1 inh – C. elegans SKN-1 inhibition; C. elegans VP596 Pgst-4::GFP/RFP ratio, acrylamide-induced, 24 h; inhibition, % at 21.8 µM; hit rate 0.49% among 360,000;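 active = interference check ratio from 0.5 to 1.5 plus GFP to RFP signal ratio inhibition reaching or exceeding a fixed threshold, cut at about 30% in these data, passing the limit was not always enough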
TLR9-MyD88 inh – blocks human TLR9 binding to MyD88; CHO BLA complementation TLR9-MyD88, CCF4 FRET ratio; inhibition, % at 4.98 µM; hit rate 0.21% among 340,000;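 active = inhibition above the mean over all tested compounds plus 3 SD, cut at about 21% in these data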
TLR4 MyD88 comp – blocks binding of human TLR4 to MyD88 | O00206+Q99836 | HeLa CL3-4 TLR4/MyD88 BLA complementation, FRET ratio | inhibition, % at 8.4 µM | hit rate 0.18% among 200,000; in the data active = inhibition above about 25%
NOD2 RIPK2 PPI – NOD2-RIPK2 protein interaction inhibition; AID 624267; O43353; hit rate 0.38% among 360,000; inhibition, % at 4.98 µM; CHO BLA complementation NOD2-RIPK2, CCF4 ratio; in the data active = inhibition above about 21%
Target sequence (O43353 whole entry, looked up): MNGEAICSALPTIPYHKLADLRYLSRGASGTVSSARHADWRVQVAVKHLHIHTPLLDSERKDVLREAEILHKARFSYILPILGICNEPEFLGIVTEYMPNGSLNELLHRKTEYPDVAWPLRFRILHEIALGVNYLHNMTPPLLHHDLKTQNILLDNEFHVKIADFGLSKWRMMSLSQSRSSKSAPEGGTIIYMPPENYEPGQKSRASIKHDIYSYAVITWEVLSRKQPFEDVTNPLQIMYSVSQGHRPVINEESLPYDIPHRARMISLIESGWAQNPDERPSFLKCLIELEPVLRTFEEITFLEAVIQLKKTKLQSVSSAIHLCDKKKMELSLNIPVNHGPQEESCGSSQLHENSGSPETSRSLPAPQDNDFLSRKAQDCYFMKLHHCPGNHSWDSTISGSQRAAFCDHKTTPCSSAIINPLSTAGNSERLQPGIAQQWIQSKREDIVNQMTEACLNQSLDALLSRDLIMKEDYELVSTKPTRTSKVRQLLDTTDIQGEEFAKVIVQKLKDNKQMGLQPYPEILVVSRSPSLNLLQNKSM
MT1-MMP act inh – blocks activation of human MT1-MMP; P50281; HT1080 RFP-PRO-GFP cells, GFP/RFP ratio fluorescence, overnight; percent of plate control window, DMSO zero; GFP/RFP ratio change, % at 20 µM; hit rate 0.061% among 360,000; AID 651647;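 active = GFP/RFP ratio change of at least 30% with cell ATP level not reduced by more than half and red fluorescence within 50% of control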
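Read-out: GFP/RFP fluorescence ratio; Test system: RFP-PRO-GFP reporter HT1080 cells; Compound dosing: single-point 20 µM compound, 1% DMSO; Times: overnight compound exposure at 37 °C.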
MT1-MMP act val – MT1-MMP (human) activation inhibition, single-concentration validation | shares compounds with MT1-MMP act inh | HT1080 RFP-PRO-GFP cells, GFP and RFP fluorescence ratio, overnight | inhibition, % at 20 µM | hit rate 10% among 200;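 active = inhibition of at least 50% in the primary cell screen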
Large screens that a line does not name were inactive (follow-up assays come after a bar, where shown).

COc1ccc(Nc2ccccc2N)cc1	MT1-MMP act inh 30.9 | MT1-MMP act val 51.0
COc1ccc(C)cc1NC(=O)C1CCCN(S(=O)(=O)c2cccnc2)C1 (stereo not drawn)	none (no result: TLR4 MyD88 comp)
CCN(CC)c1ccc(/C=C2\C(=O)N(c3nnc(C)c(=O)[nH]3)N=C2C)cc1	MT1-MMP act inh 32.8 (no result: TLR4 MyD88 comp) | MT1-MMP act val inactive
O=C(NCCCN1CCOCC1)/C(=C/c1cccs1)NC(=O)c1ccccc1	none (no result: TLR4 MyD88 comp)
O=C(COc1cc2oc(=O)cc(-c3ccccc3)c2cc1Cl)NCc1ccccn1	none (no result: TLR4 MyD88 comp)
COc1cc(/C=N/c2oc(C)c(C)c2C#N)cc(Br)c1O	MT1-MMP act inh 32.5 (no result: TLR4 MyD88 comp) | MT1-MMP act val inactive
O=c1cc2oc3cc(O)c(O)cc3c(-c3ccccc3[N+](=O)[O-])c-2cc1O	MT1-MMP act inh 40.6 (no result: TLR4 MyD88 comp) | MT1-MMP act val 51.4
NC(=O)CC(NC(=O)Cc1cccc2ccccc12)c1ccc(N2CCCCCC2)c([N+](=O)[O-])c1 (stereo not drawn)	none (no result: TLR4 MyD88 comp)
Cc1[nH]c(C)c(S(=O)(=O)NCc2ccco2)c1C(=O)N1CCCCC1	none (no result: TLR4 MyD88 comp)
CCCc1ccc(C#N)c(SC2CC(=O)N(c3ccc(OC)cc3)C2=O)n1 (stereo not drawn)	MT1-MMP act inh 32.0 | MT1-MMP act val inactive
COc1ccc(Nc2nc(-c3c[nH]c4ccccc34)cs2)cc1	MT1-MMP act inh 33.4 | MT1-MMP act val inactive
O=C(NCCN1C(=O)S/C(=C\c2ccc(Cl)c(Cl)c2)C1=O)c1cnccn1	none
CNS(=O)(=O)c1cc(N(C)S(=O)(=O)c2ccc(C)cc2)c(C)cc1C	none
O=[N+]([O-])c1ccc(Nc2ccccc2F)nc1	none
CC(OC(=O)c1ccc2ccccc2c1)C(=O)N(C)Cc1ccccc1 (stereo not drawn)	none (no result: TLR4 MyD88 comp)
O=C(Cn1nc2n(c1=O)-c1ccccc1SC2)N/N=C/c1ccncc1	none (no result: TLR4 MyD88 comp)
CSc1nnc(-c2ccccc2Cl)o1	none
Cc1cccc(OCC(=O)NCCCNC(=O)c2ccco2)c1	none (no result: TLR4 MyD88 comp)
Cc1ccc(S(=O)(=O)NCc2ccc3[nH]c(C)cc3c2)cc1	none
Cc1nc2nc(NC(=O)c3ccco3)[nH]n2c(=O)c1C	none (no result: TLR4 MyD88 comp)
COc1cc(/C=C2\SC(=O)N(c3ccccc3Cl)C2=O)cc([N+](=O)[O-])c1O	MT1-MMP act inh 30.8 | MT1-MMP act val inactive
O=C(OCc1ccccc1)N1CCC2CC1c1c2cccc1N1CCOCC1 (stereo not drawn)	none (no result: TLR9-MyD88 inh, TLR4 MyD88 comp)
Cc1cc2cc(CNS(=O)(=O)c3ccc4ccccc4c3)ccc2n1C	MT1-MMP act inh 45.0 | MT1-MMP act val inactive
CC(C)C[C@H]1CN(CCCC[C@@H]2CNC(=O)C(=O)N2CCc2ccccc2)C(=O)C(=O)N1CCc1ccccc1	none (no result: TLR9-MyD88 inh, TLR4 MyD88 comp)
CC(=O)Nc1ccc2nc(-c3ccccn3)[nH]c2c1	none
Cc1ccc2c(c1)C(C)(C)[C@]1(C)NC(=O)CCN21	MT1-MMP act inh 34.7 | MT1-MMP act val inactive
O=C1CCC2(CCCCC2)N1	none (no result: TLR4 MyD88 comp)
COc1cccc(NC(=S)NCc2ccc3c(c2)cc(C)n3C)c1	MT1-MMP act inh 37.5 | MT1-MMP act val inactive
CCc1cc2c(NCc3ccco3)ncnc2s1	MT1-MMP act inh 34.0 | MT1-MMP act val inactive
CN(C)c1ccc(C=c2c3ccccc3n3c2c2c([n+]3C)CCCC2)cc1	MT1-MMP act inh 81.8 (no result: TLR4 MyD88 comp) | MT1-MMP act val 57.0
CC(NC(=O)COC(=O)C1CC2CCCC(C1)C2=O)c1ccccc1 (stereo not drawn)	none (no result: TLR4 MyD88 comp)
CCOc1ncccc1C(=O)OCC(=O)NCc1ccccc1	none (no result: TLR4 MyD88 comp)
COc1ccc(NC(=O)Nc2ccc(OCc3ccccc3)cc2)cn1	none (no result: TLR4 MyD88 comp)
O=C(O)CC/C(=N\Nc1ccccc1[N+](=O)[O-])c1cccs1	MT1-MMP act inh 35.5 (no result: TLR4 MyD88 comp) | MT1-MMP act val inactive
Nc1nc(-c2ccccc2)c(N=Nc2cccc3ccccc23)s1	MT1-MMP act inh 34.5 | MT1-MMP act val inactive
Cc1cccc2cc3c(N)c(C(=O)Nc4ccc(N5CCOCC5)cc4)sc3nc12	none
CCCCOc1cccc(-c2cc(C(=O)NNC(=S)NCC)c3ccccc3n2)c1	MT1-MMP act inh 38.7 | MT1-MMP act val inactive
Cc1ccccc1N=C/C=C1\N(C)c2ccccc2C1(C)C	MT1-MMP act inh 55.8 | MT1-MMP act val inactive
Oc1ccc(N=Nc2c(O)ccc3ccccc23)cc1	MT1-MMP act inh 73.2 | MT1-MMP act val inactive
O=C(O)c1cc(N=Nc2c(O)ccc3ccccc23)cc(C(=O)O)c1	MT1-MMP act inh 32.9 | MT1-MMP act val inactive
CCOc1ccc(N(Cc2cc3cc(C)ccc3[nH]c2=O)S(=O)(=O)c2ccccc2)cc1	none (no result: TLR4 MyD88 comp)
CCN1/C(=C2/SC(=S)N(C)C2=O)C=Cc2cc(C)ccc21	MT1-MMP act inh 31.2 (no result: TLR4 MyD88 comp) | MT1-MMP act val inactive
COc1ccc(N2C(=O)CC(Sc3nc(C)cc(C)c3C#N)C2=O)cc1 (stereo not drawn)	none
O=C(Nc1nc(-c2ccc(Cl)cc2)cs1)C1=COCCO1	none (no result: TLR4 MyD88 comp)
Nc1nc(-c2ccc(Cl)cc2)c(N=Nc2ccc(S(=O)(=O)N3CCOCC3)cc2)s1	MT1-MMP act inh 57.1 | MT1-MMP act val 54.6
Nc1nc(-c2ccccc2)c(N=Nc2ccccc2Cl)s1	SKN-1 inh 48.6, MT1-MMP act inh 42.4 | MT1-MMP act val inactive
COc1ccc(C(CNC(=O)c2c(C)nn(Cc3ccc(C)cc3)c2Cl)N2CCOCC2)cc1 (stereo not drawn)	MT1-MMP act inh 32.0 (no result: TLR4 MyD88 comp) | MT1-MMP act val inactive
Cc1ccccc1NS(=O)(=O)c1ccc(C(=O)NCC(c2ccco2)N2CCCCC2)cc1 (stereo not drawn)	none (no result: TLR4 MyD88 comp)
C[N+]1=C(/C=C/Nc2ccccc2Cl)C(C)(C)c2ccccc21	MT1-MMP act inh 51.6 | MT1-MMP act val inactive
O=C(CN1CCCC1)N1CCCc2c1c(=O)oc1ccc(OCc3ccccc3)cc21	MT1-MMP act inh 50.6 | MT1-MMP act val inactive
CSCCC(C(=O)NC(C)(C)C)n1c(-c2cccc(NC(C)=O)c2)nc2ccccc21 (stereo not drawn)	none (no result: TLR9-MyD88 inh, TLR4 MyD88 comp)
COc1ccc2cc(CO)n(C)c2c1	none (no result: TLR4 MyD88 comp)
Cc1cccc(NC(=S)NCc2ccc3c(c2)cc(C)n3C)c1C	MT1-MMP act inh 40.5 | MT1-MMP act val inactive
CC(=O)Nc1ccc(S(=O)(=O)NCc2ccc3[nH]c(C)cc3c2)cc1	MT1-MMP act inh 30.7 | MT1-MMP act val inactive
COC(=O)CCC(=O)OC1(C)C(=O)C2=CN(CC3CC3)C(c3ccc(OC)cc3)=CC2=C(Br)C1=O (stereo not drawn)	MT1-MMP act inh 30.2 (no result: TLR4 MyD88 comp) | MT1-MMP act val inactive
Cc1ccc(C(=O)Nc2ccccc2C(=O)O)cc1S(=O)(=O)Nc1ccc(Br)cc1	none (no result: TLR4 MyD88 comp)
